# Results from different studies.
# Lines come from different studies, so protocols differ.
# Target: Serine/threonine-protein kinase TAO2 (TAOK2, Homo sapiens, UniProt Q9UL54)
# Residues used in one study (Q9UL54 1-1235): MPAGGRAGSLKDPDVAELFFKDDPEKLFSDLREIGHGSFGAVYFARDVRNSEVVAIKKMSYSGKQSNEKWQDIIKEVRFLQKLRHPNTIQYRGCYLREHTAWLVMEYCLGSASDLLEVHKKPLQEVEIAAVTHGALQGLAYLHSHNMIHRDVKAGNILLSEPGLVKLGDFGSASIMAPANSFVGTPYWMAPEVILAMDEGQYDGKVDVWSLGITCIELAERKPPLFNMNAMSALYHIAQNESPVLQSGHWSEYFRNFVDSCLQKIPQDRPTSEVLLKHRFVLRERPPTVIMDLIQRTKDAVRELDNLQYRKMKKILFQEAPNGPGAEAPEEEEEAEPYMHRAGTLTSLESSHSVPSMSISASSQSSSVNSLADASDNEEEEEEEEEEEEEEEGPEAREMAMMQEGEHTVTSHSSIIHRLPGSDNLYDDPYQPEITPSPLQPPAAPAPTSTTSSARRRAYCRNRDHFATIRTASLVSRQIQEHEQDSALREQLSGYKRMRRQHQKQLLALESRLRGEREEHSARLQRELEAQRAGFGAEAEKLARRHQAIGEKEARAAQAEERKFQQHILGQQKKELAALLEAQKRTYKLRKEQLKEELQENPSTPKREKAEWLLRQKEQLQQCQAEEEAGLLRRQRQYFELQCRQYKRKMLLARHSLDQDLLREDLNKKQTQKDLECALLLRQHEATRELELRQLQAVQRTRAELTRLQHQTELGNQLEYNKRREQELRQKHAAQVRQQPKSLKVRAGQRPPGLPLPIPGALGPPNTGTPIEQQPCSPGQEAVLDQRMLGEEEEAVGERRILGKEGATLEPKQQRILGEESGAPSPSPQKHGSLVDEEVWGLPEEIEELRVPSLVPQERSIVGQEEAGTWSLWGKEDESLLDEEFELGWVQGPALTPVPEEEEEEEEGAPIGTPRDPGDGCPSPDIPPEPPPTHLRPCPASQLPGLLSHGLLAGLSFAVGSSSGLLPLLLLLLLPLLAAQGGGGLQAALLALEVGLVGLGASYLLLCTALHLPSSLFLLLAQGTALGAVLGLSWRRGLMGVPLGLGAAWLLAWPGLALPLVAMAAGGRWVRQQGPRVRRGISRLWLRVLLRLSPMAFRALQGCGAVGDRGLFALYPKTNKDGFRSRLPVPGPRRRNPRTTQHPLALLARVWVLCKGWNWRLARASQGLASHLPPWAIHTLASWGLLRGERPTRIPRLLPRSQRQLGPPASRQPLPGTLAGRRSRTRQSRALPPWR
Structure (SMILES),effect on,action,technique,tested at,measurement,result
O=C(Nc1ccc(Oc2ccc(F)cc2)cc1)N1CCc2ncccc2[C@H]1c1ccc(F)cc1,cell-free assay,,competition with immobilised ligand,1 µM,remaining binding,100%
CC(C)(C)c1nc2c(s1)c1nc(N)ncc1c1ccc(NS(=O)(=O)c3c(F)cccc3F)c(F)c12,enzyme activity,inhibitor,radiometric,1 µM,remaining activity,84%
CCCOc1ccc([C@H]2[C@H](C(=O)O)[C@@H](c3ccc4c(c3)OCO4)CN2CC(=O)Nc2c(CC)cccc2CC)cc1,cell-free assay,,competition with immobilised ligand,1 µM,remaining binding,74%
c1ccc(CNc2nc(N3CCOc4ccccc43)nc3c2CCCC3)cc1,target engagement in cells,inhibitor,chemoproteomics,20 mM,inhibition,-2.6%
Cc1ccc(Nc2nccc(N(C)c3ccc4c(C)n(C)nc4c3)n2)cc1S(N)(=O)=O,enzyme activity,inhibitor,,0.3 µM,inhibition,43%
O=[N+]([O-])c1cccc2[nH]c(CNc3nc(N4CCOCC4)nc4c3ncn4-c3ccsc3)nc12,binding,,competition with immobilised ligand,10 µM,binding vs control,84%
CNC(=O)c1cc(Oc2ccc(NC(=O)Nc3ccc(Cl)c(C(F)(F)F)c3)cc2)ccn1,enzyme activity,inhibitor,,10 µM,inhibition,102%
CN1CC(Oc2cnc(C#N)cc2-c2ccn3nc(NC(=O)C4CC4)cc3c2)C1,enzyme activity,inhibitor,,1 µM,inhibition,0%
O=C1CCc2cc(Nc3cc(OC4CCOCC4)c([N+](=O)[O-])cc3Cl)ccc2N1,cell-free assay,,competition with immobilised ligand,1 µM,remaining binding,82%
CCCOc1ccc(OC)c(F)c1C(=O)c1ccc(C(=O)N[C@@H]2CNC[C@H]2NC(=O)c2ccc3[nH]ncc3c2)cc1,enzyme activity,inhibitor,,10 µM,remaining activity,95%
O=C(NS(=O)(=O)c1ccc(NCC2CCOCC2)c([N+](=O)[O-])c1)c1ccc(N2CCN(Cc3ccc(C(F)(F)F)cc3-c3ccc(Cl)cc3)CC2)cc1Oc1cnc2[nH]ccc2c1,cell-free assay,,competition with immobilised ligand,1 µM,remaining binding,82%
CSc1nc(C)c(-c2ccnc(Nc3ccc(N4CCOCC4)cc3)c2)[nH]1,enzyme activity,inhibitor,,10 µM,inhibition,2.1%
COc1cccc(CNC(=O)c2nc3scc(COCc4ccc(C(=O)O)cc4)c3c(=O)[nH]2)c1,cell-free assay,,competition with immobilised ligand,1 µM,remaining binding,59.8%
CCN(CC)CCNC(=O)c1c(C)[nH]c(/C=C2\C(=O)Nc3ccc(F)cc32)c1C,enzyme activity,inhibitor,,0.3 µM,inhibition,-3%
C[C@@H]1CCN(c2nccc(-c3cnn4ncccc34)n2)C1,binding,,,1 µM,remaining binding,75%
Nc1ncnc2occ(-c3ccc(NC(=O)Nc4cc(C(F)(F)F)ccc4F)cc3)c12,cell-free assay,inhibitor,,20 µM,remaining signal,0%
COc1cccc2c(NCc3ccccc3)nc(-n3c(N)nc4ccccc43)nc12,target engagement in cells,inhibitor,chemoproteomics,20 mM,inhibition,-6.8%
COc1cc(-c2cc(-c3ccc(N4CCNCC4)cc3)cnc2C)cc(OC)c1OC,enzyme activity,inhibitor,,0.1 µM,inhibition,2%
